Experimental data reported in ChEMBL document CHEMBL2321699, “Discovery of O-Alkylamino Tethered Niclosamide Derivatives as Potent and Orally Bioavailable Anticancer Agents” (ACS Med Chem Lett, 2013).
≈ marks a conversion by molar mass, not a printed value. Calls of active or inactive are those of the source. The calls are words filed in the database; no cut-off is given here.

Legend:
PANC-1 = assay: Cytotoxicity against human PANC1 cells after 72 hrs by MTS assay; format: functional, cell-based; settings: PANC-1, 72 h
How it was run: (§1)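 Cell proliferation of MCF-7, MDA-MB-231, AsPC1 and Panc-1 measured by MTS assay; IC50 in μM.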

ASPC1 = assay: Cytotoxicity against human AsPC1 cells after 72 hrs by MTS assay; format: functional, cell-based; settings: ASPC1, 72 h; how it was run: as §1
MCF7 = assay: Cytotoxicity against human ER positive MCF7 cells after 72 hrs by MTS assay; format: functional, cell-based; settings: MCF7, 72 h; how it was run: as §1
MDA-MB-231 [1] = assay: Cytotoxicity against human ER negative MDA-MB-231 cells after 72 hrs by MTS assay; format: functional, cell-based; settings: MDA-MB-231, 72 h; how it was run: as §1
MDA-MB-231 [2] = assay: Antitumor activity against human ER negative MDA-MB-231 cells xenografted in nude mouse assessed as inhibition of tumor growth at 25 mg/kg, po qd for 5 days; format: functional, organism-based; set-up: dose 25 mg/kg
How it was run: (§2)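 MDA-MB-231 xenografts in mice; tumor growth followed after intraperitoneal or oral dosing, doses as listed per line.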

MDA-MB-231 [3] = assay: Antitumor activity against human ER negative MDA-MB-231 cells xenografted in nude mouse assessed as inhibition of tumor growth at 7.5 mg/kg, ip qd for 5 days; format: functional, organism-based; set-up: dose 7.5 mg/kg; how it was run: as §2
MDA-MB-231 [4] = assay: Induction of apoptosis in human ER negative MDA-MB-231 cells assessed as cleavage of caspase-3 after 48 hrs; format: functional, cell-based
MDA-MB-231 [5] = assay: Induction of apoptosis in human ER negative MDA-MB-231 cells using annexin-V staining at 1 to 10 uM after 48 hrs by flow cytometry; format: functional, cell-based
How it was run: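 Apoptosis in MDA-MB-231 cells measured by annexin V staining with flow cytometry across a dose range.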

MDA-MB-231 [6] = assay: Induction of apoptosis in human ER negative MDA-MB-231 cells assessed as down regulation of cycline D1 at 1 to 10 uM after 48 hrs; format: functional, cell-based
MDA-MB-231 [7] = assay: Induction of apoptosis in human ER negative MDA-MB-231 cells assessed as cleavage of caspase-3 at 1 to 10 uM after 48 hrs; format: functional, cell-based
MDA-MB-231 [8] = assay: Antiproliferative activity against human ER negative MDA-MB-231 cells at 10 to 20 uM after 24 hrs by MTT assay; format: functional, cell-based
How it was run: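 MDA-MB-231 cells exposed 24 h; proliferation read by MTT assay.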

[9] = target: Signal transducer and activator of transcription 3 (Homo sapiens) (UniProt P40763); assay: Inhibition of STAT3 promoter activity in human ER negative MDA-MB-231 cells after 24 hrs by dual luciferase reporter assay; format: cell-based
How it was run: (§3)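 MDA-MB-231 cells pretreated 24 h at various concentrations, then transiently transfected with pSTAT3-Luc vector; STAT3 promoter activity by dual luciferase reporter assay, expressed relative to control.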

[10] = target: Signal transducer and activator of transcription 3 (Homo sapiens) (UniProt P40763); assay: Inhibition of STAT3 promoter activity in human ER negative MDA-MB-231 cells at 20 uM after 24 hrs by dual luciferase reporter assay; format: cell-based; how it was run: as §3
[11] = target: Signal transducer and activator of transcription 3 (Homo sapiens) (UniProt P40763); assay: Inhibition of STAT3 promoter activity in human ER negative MDA-MB-231 cells at 10 uM after 24 hrs by dual luciferase reporter assay; format: cell-based; how it was run: as §3
[12] = target: Signal transducer and activator of transcription 3 (Homo sapiens) (UniProt P40763); assay: Inhibition of STAT3 in human ER negative MDA-MB-231 cells assessed as reduction of total STAT3 level at 1 to 10 uM after 24 hrs by Western blot analysis; format: cell-based
How it was run: (§4)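 MDA-MB-231 cells treated with a series of doses for 24 h; total STAT3 and Tyr-705-phosphorylated STAT3 detected by Western blot.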

MDA-MB-231 [13] = assay: Induction of morphological changes in human ER negative MDA-MB-231 cells at 1 to 10 uM after 48 hrs by light microscopic analysis; format: functional, cell-based
How it was run: (§5)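 MDA-MB-231 cells treated 48 h at 1, 5 and 10 μM; cell morphology, growth and apoptotic features examined under light microscopy.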

MDA-MB-231 [14] = assay: Induction of apoptosis in human ER negative MDA-MB-231 cells at 1 to 10 uM after 48 hrs by light microscopic analysis; format: functional, cell-based; how it was run: as §5
MDA-MB-231 [15] = assay: Antiproliferative activity against human ER negative MDA-MB-231 cells at 1 to 10 uM after 48 hrs by light microscopic analysis; format: functional, cell-based; how it was run: as §5
[16] = target: Signal transducer and activator of transcription 3 (Homo sapiens) (UniProt P40763); assay: Inhibition of STAT3 in human ER negative MDA-MB-231 cells assessed as reduction of phosphorylated STAT3 at Tyr-705 level at 1 to 10 uM after 24 hrs by Western blot analysis; format: cell-based; how it was run: as §4
MDA-MB-231 [17] = assay: Antitumor activity against human ER negative MDA-MB-231 cells xenografted in nude mouse assessed as inhibition of tumor growth at 75 mg/kg, po qd for 5 days; format: functional, organism-based; set-up: dose 75 mg/kg; how it was run: as §2
MDA-MB-231 [18] = assay: Antitumor activity against human ER negative MDA-MB-231 cells xenografted in nude mouse assessed as inhibition of tumor growth at 12.5 mg/kg, ip qd for 5 days; format: functional, organism-based; set-up: dose 12.5 mg/kg; how it was run: as §2
[19] = Solubility of the compound in water; format: physicochemical

Chain of Signal transducer and activator of transcription 3 (Homo sapiens) (P40763 whole entry): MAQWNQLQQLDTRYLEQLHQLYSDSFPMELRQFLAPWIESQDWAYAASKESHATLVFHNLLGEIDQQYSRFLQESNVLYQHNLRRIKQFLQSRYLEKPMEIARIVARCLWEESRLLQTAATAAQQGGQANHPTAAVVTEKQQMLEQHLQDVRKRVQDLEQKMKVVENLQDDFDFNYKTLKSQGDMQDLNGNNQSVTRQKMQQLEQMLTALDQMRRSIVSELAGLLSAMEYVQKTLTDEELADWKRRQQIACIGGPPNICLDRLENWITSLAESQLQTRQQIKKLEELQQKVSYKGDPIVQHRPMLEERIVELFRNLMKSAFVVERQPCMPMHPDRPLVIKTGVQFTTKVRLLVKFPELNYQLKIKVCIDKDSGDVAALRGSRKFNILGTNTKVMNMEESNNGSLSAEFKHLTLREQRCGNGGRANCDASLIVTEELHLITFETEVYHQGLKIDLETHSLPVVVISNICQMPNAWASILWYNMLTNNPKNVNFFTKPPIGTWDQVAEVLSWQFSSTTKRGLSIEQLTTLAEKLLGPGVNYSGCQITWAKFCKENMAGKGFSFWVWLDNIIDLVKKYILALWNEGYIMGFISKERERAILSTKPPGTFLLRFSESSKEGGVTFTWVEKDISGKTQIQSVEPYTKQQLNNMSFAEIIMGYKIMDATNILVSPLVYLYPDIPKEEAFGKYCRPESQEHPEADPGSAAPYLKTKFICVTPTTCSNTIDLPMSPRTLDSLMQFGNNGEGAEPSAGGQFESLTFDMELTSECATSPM

Row | Compound | IC50 (PANC-1) [µM] | IC50 (ASPC1) [µM] | IC50 (MCF7) [µM] | IC50 (MDA-MB-231 [1]) [µM] | also measured
1 | CN1CCC(Oc2ccc(Cl)cc2C(=O)Nc2ccc([N+](=O)[O-])cc2Cl)CC1 | > 10 | 3.51 | 4.11 | 2.69 | –
2 | NCCCCOc1ccc(Cl)cc1C(=O)Nc1ccc([N+](=O)[O-])cc1Cl | > 10 | 7.4 | 3.7 | 2.37 | –
3 | CS(=O)(=O)Nc1ccc(NC(=O)c2cc(Cl)ccc2OC2CCNCC2)c(Cl)c1 | – | – | > 10 | > 10 | –
4 | NCCOc1ccc(Cl)cc1C(=O)Nc1ccc([N+](=O)[O-])cc1Cl | 1.08 | 1.9 | 0.91 | 1.64 | TGI (MDA-MB-231 [2]): Active; TGI (MDA-MB-231 [3]): Active; Activity (MDA-MB-231 [4]): Dose-dependent effect; Activity (MDA-MB-231 [5]): Active; Activity (MDA-MB-231 [6]): Active; Activity (MDA-MB-231 [7]): Active; Activity (MDA-MB-231 [8]): Active; Activity [9]: Active; inhibition [9]: Dose-dependent effect; inhibition [10]: 62%; inhibition [11]: 32%; inhibition [12]: Active; Activity (MDA-MB-231 [13]): Active; Activity (MDA-MB-231 [14]): Active; Activity (MDA-MB-231 [15]): Active; inhibition [16]: Active
5 | O=C(Nc1ccc([N+](=O)[O-])cc1Cl)c1cc(Cl)ccc1OCCN1CCNCC1 | – | – | 12.4 | 8.7 | –
6 | O=C(Nc1ccc([N+](=O)[O-])cc1Cl)c1cc(Cl)ccc1O [NICLOSAMIDE] | 1.73 | 1.47 | 1.06 | 0.79 | TGI (MDA-MB-231 [17]): Active; TGI (MDA-MB-231 [18]): Active; Activity (MDA-MB-231 [4]): Dose-dependent effect; Activity (MDA-MB-231 [8]): Active; Activity [9]: Active; inhibition [10]: Active; inhibition [11]: Active; solubility ([19]; water, read-out: solubility): 0.23 µg/mL (≈ 0.703 µM); inhibition [12]: Active; Activity (MDA-MB-231 [13]): Active; Activity (MDA-MB-231 [14]): Active; Activity (MDA-MB-231 [15]): Active; inhibition [16]: Active
7 | O=C(Nc1ccc([N+](=O)[O-])cc1Cl)c1cc(Cl)ccc1OC1CCNCC1 [listing 1 of 2 here] | – | – | – | – | Activity (MDA-MB-231 [13]): Active; Activity (MDA-MB-231 [14]): Active; Activity (MDA-MB-231 [15]): Active
8 | Cl.O=C(Nc1ccc([N+](=O)[O-])cc1Cl)c1cc(Cl)ccc1OC1CCNCC1 | – | – | – | – | solubility ([19]; buffer): 248 µg/mL
9 | O=C(Nc1ccc([N+](=O)[O-])cc1Cl)c1cc(Cl)ccc1OCCN1CCOCC1 | > 10 | 72.2 | 9.87 | 18 | –
10 | CC(=O)Nc1ccc(NC(=O)c2cc(Cl)ccc2OC2CCNCC2)c(Cl)c1 | – | – | > 10 | 5.87 | –
11 | CN1CCN(CCOc2ccc(Cl)cc2C(=O)Nc2ccc([N+](=O)[O-])cc2Cl)CC1 | – | – | > 10 | > 10 | –
12 | NCCCCCOc1ccc(Cl)cc1C(=O)Nc1ccc([N+](=O)[O-])cc1Cl | 4.67 | 2.08 | 3.49 | 3.1 | –
13 | O=C(Nc1ccc([N+](=O)[O-])cc1Cl)c1cc(Cl)ccc1OCCN1CCCCC1 | – | – | > 10 | > 10 | –
14 | O=C(Nc1ccc([N+](=O)[O-])cc1Cl)c1cc(Cl)ccc1OCCF | – | – | > 10 | > 10 | –
15 | NCCOCCOc1ccc(Cl)cc1C(=O)Nc1ccc([N+](=O)[O-])cc1Cl | > 10 | > 10 | 9.37 | 5.3 | –
16 | CN(C)CCOc1ccc(Cl)cc1C(=O)Nc1ccc([N+](=O)[O-])cc1Cl | – | – | > 10 | > 10 | –
17 | O=C(Nc1ccc([N+](=O)[O-])cc1Cl)c1cc(Cl)ccc1OC1CCNCC1 [listing 2 of 2 here] | 0.54 | 2.76 | 0.25 | 0.29 | –
18 | NCCCOc1ccc(Cl)cc1C(=O)Nc1ccc([N+](=O)[O-])cc1Cl | 3.11 | 4.2 | 3.11 | 2.61 | –
